# Experimental data published in ChEMBL document CHEMBL1781999, “Lead optimization of aryl and aralkyl amine-based triazolopyrimidine inhibitors of Plasmodium falciparum dihydroorotate dehydrogenase with antimalarial activity in mice” (J Med Chem, 2011).
# Calls of active or inactive are those of the source. The rule behind the calls is not given here.
# Assays:
# [1] = Partition coefficient, log D of the compound at pH 7.4 by UV-HPLC analysis; conditions: octanol/water
# [2] = Plasma protein binding in rat by ultracentrifugation analysis; format: ADME, cell-free; conditions: read-out: PPB (converted)
# In short: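 Rat plasma spiked at 200 and 2000 ng/mL, then ultracentrifuged at 223,000 × g for 4.2 h at 37 °C. Free drug in the supernatant plasma water was compared with total drug in non-centrifuged plasma kept at 37 °C for the same time, giving fraction bound.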
# Plasmodium berghei ANKA [3] = test: Antimalarial activity against Plasmodium berghei ANKA NK65 infected in Swiss Webster mouse assessed as complete cure of animal at 50 mg/kg, po bid measured on day 7 by light microscopic analysis; format: functional, organism-based; design: dose 50 mg/kg
# Mus musculus [4] = test: Time duration above 1 uM plasma concentration in Swiss mouse at 20 mg/kg, po; format: ADME, organism-based; design: dose 20 mg/kg, route oral; conditions: in vivo
# In short: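 Non-fasted male Swiss outbred mice given a single gavage dose in suspension (0.5% Na-CMC, 0.5% benzyl alcohol, 0.4% Tween 80). One mouse per time point; blood taken by cardiac puncture under isoflurane into stabilizer over 24 h. Plasma measured by LC-MS; time above 1 μM read directly from the concentration-time profile.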
# Plasmodium berghei ANKA [5] = test: Antimalarial activity against Plasmodium berghei ANKA NK65 infected in Swiss Webster mouse assessed as complete cure of animal at 100 mg/kg, po qd measured on day 7 by light microscopic analysis; format: functional, organism-based; design: dose 100 mg/kg
# In short: (§1)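 Female Swiss Webster mice, 8-10 weeks old (20-22 g), infected intraperitoneally with 2 × 10^7 P. berghei NK65 ANKA-infected erythrocytes. Oral doses in CMC vehicle (200 μL), first given 3 h post-infection, then at 24, 48 and 72 h. Parasitemia followed daily from 24 h by light microscopy at 1000× oil immersion, counting ≥10 fields of >100 erythrocytes. Mice losing ≥20% body weight were euthanized.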
# Liver = test: Intrinsic clearance in mouse liver microsome assessed per mg of protein at 1 uM after 60 mins by LC-MS analysis; format: ADME; conditions: microsomes, 1 h
# In short: (§2)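 Microsomal stability. Compound at 1 μM with liver microsomes (0.4 mg/mL protein) in 0.1 M phosphate pH 7.4 at 37 °C. Started with an NADPH-regenerating system plus MgCl2; controls lacked NADPH. Quenched with cold acetonitrile at time points up to 60 min. Parent loss measured by LC-MS and fitted to exponential decay to give CLint.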
# Rattus norvegicus [6] = organism: Rattus norvegicus; test: Toxicity in Sprague-Dawley rat assessed as adverse effects; conditions: in vivo
# [7] = Aqueous solubility of the compound in phosphate buffer at pH 6.5; format: physicochemical; conditions: phosphate buffer, read-out: solubility
# In short: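 Non-equilibrium solubility. Concentrated DMSO stocks were diluted into pH 6.5 phosphate buffer (final DMSO 1% v/v) and precipitation was monitored by nephelometry. Solubility is given as the concentration range just before a turbidity signal rose above background.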
# Plasmodium falciparum [8] = test: Antimalarial activity against Plasmodium falciparum 3D7 infected in human A positive erythrocytes by [3H]hypoxanthine uptake assay in presence of serum in medium albumax; format: functional, organism-based
# Mus musculus [9] = test: Toxicity in Plasmodium berghei ANKA NK65 infected Swiss Webster mouse assessed as adverse effect at 50 mg/kg, po bid for 4 days; format: organism-based; design: dose 50 mg/kg, route oral; conditions: in vivo, 96 h
# Mus musculus [10] = test: Toxicity in Swiss mouse assessed as adverse effect at 20 mg/kg, po measured after 24 hrs; format: organism-based; design: dose 20 mg/kg, route oral; conditions: in vivo
# [11] = biological target: T1, Dihydroorotate dehydrogenase (Plasmodium falciparum, UniProt Q54A96); test: Inhibition of His6-tagged recombinant Plasmodium falciparum dihydroorotate dehydrogenase expressed in Escherichia coli using L-dihydroorotate as substrate after 5 to 10 mins by DCIP dye-based assay
# T1 sequence (Q54A96 whole entry): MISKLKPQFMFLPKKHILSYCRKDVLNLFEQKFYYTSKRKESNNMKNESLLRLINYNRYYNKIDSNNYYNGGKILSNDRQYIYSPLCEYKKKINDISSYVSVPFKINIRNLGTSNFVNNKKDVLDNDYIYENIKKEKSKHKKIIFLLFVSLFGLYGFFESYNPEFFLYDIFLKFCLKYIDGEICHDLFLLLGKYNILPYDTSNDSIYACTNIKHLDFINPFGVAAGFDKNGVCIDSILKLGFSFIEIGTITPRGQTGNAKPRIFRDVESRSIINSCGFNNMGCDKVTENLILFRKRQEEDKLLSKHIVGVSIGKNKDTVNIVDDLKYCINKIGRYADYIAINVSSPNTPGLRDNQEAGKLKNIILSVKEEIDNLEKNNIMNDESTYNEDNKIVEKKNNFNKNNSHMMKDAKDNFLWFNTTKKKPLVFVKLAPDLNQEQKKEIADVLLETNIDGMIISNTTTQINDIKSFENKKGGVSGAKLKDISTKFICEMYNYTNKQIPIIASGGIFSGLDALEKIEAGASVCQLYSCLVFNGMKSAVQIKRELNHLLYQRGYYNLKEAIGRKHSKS
# Liver microsomes = test: Intrinsic clearance in human liver microsome assessed per mg of protein at 1 uM after 60 mins by LC-MS analysis; format: ADME; conditions: microsomes, 1 h, 1 µM; in short: as §2
# [12] = Plasma protein binding in human by albumin chromatographic method; format: ADME, cell-free; conditions: read-out: PPB (converted)
# Mus musculus [13] = test: Toxicity in Plasmodium berghei ANKA NK65 infected Swiss Webster mouse assessed as adverse effect at 3 to 100 mg/kg, po qd for 4 days; format: organism-based; design: dose 3-100 mg/kg, route oral; conditions: in vivo, 96 h; in short: as §1
# Rattus norvegicus [14] = test: Toxicity in Sprague-Dawley rat assessed as adverse effects at 20 mg/kg, po; format: organism-based; design: dose 20 mg/kg, route oral; conditions: in vivo
# In short: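 Male Sprague Dawley rats, fasted overnight, given compound as a 10 min IV jugular infusion (solution) or by oral gavage (suspension), n=2 per group. Monitored through 24 h of cannula blood sampling.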
# Plasmodium falciparum [15] = test: Antimalarial activity against Plasmodium falciparum 3D7 infected in human A positive erythrocytes by [3H]hypoxanthine uptake assay in presence of serum in medium; format: functional, organism-based
# In short: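 Growth read by [3H]-hypoxanthine uptake. Each concentration run in quadruplicate and fitted to a four-parameter variable-slope log[I]-response model for 50% growth inhibition.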
# [16] = Inhibition of His6-tagged recombinant Plasmodium berghei dihydroorotate dehydrogenase expressed in Escherichia coli using L-dihydroorotate as substrate after 10 to 15 mins by DCIP dye-based assay; conditions: in the assay text read “5 to 10 mins” for “10 to 15 mins”
# In short: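 Truncated soluble enzyme lacking the N-terminal membrane domain. Final concentrations: 0.2 mM L-dihydroorotate, 0.02 mM CoQD, 0.12 mM DCIP. Reaction started with 10 nM enzyme and read at 600 nm for 5–10 min at 20 °C. Inhibitor 0.01–100 μM in 3-fold steps, in triplicate. IC50 from a three-parameter fit of vi/vo from initial rates.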
# [17] = biological target: Dihydroorotate dehydrogenase (quinone), mitochondrial (Homo sapiens, UniProt Q02127); test: Inhibition of His6-tagged recombinant human dihydroorotate dehydrogenase expressed in Escherichia coli using L-dihydroorotate as substrate after 5 to 10 mins by DCIP dye-based assay
# Chain of Dihydroorotate dehydrogenase (quinone), mitochondrial (Q02127 whole entry): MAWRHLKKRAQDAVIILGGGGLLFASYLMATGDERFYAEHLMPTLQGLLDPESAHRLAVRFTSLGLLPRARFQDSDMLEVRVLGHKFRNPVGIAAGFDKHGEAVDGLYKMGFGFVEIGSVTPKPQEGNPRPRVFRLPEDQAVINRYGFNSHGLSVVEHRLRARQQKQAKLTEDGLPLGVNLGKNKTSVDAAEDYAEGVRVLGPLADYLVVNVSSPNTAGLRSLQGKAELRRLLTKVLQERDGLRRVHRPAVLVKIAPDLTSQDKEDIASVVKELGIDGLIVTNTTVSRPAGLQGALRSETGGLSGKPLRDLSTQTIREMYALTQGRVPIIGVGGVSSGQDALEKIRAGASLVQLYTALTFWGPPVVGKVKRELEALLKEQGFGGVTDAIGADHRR
# Mus musculus [18] = test: Cmax in Swiss mouse at 20 mg/kg, po measured after 24 hrs by LC-MS analysis; format: ADME, organism-based; design: dose 20 mg/kg, route oral; conditions: in vivo
# In short: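 Non-fasted male Swiss outbred mice given a single oral gavage dose in 0.5% w/v sodium carboxymethylcellulose, 0.5% v/v benzyl alcohol, 0.4% v/v Tween 80. One mouse per time point, cardiac blood under isoflurane, sampling to 24 h. Plasma stabilized, acetonitrile-precipitated, quantified by LC-MS against blank-plasma standards; Cmax read from concentration-time profile.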
SMILES,logD [1],fraction unbound [2],Activity (Plasmodium berghei ANKA [3]),Time (Mus musculus [4]) [h],Activity (Plasmodium berghei ANKA [5]),CL (Liver) [µL/min/mg],Activity (Rattus norvegicus [6]),solubility [7] [µM],EC50 (Plasmodium falciparum [8]) [nM],Activity (Mus musculus [9]),Activity (Mus musculus [10]),IC50 [11] [nM],CL (Liver microsomes) [µL/min/mg],fraction unbound [12],Activity (Mus musculus [13]),Activity (Rattus norvegicus [14]),EC50 (Plasmodium falciparum [15]) [nM],IC50 [16] [nM],IC50 [17] [nM],Cmax (Mus musculus [18]) [µM]
Cc1cc(Nc2ccc(S(F)(F)(F)(F)F)cc2)n2ncnc2n1,3,0.048,inactive,18,inactive,< 6,Non-toxic,71,180,Non-toxic,Non-toxic,130,< 5,0.046,Non-toxic,Non-toxic,1300,280,> 100000,12
Cc1cc(Nc2cc(F)c(C(F)(F)F)c(F)c2)n2ncnc2n1,2.9,0.027,inactive,19,inactive,< 6,Non-toxic,9,220,Non-toxic,Non-toxic,190,< 5,0.034,Non-toxic,Non-toxic,1100,280,> 30000,33
